Screening data from PubChem.
Yeast growth tox – Inhibitors of S. cerevisiae growth, toxicity; 0.3% of 30,000 active; growth inhibition, % at 25 µM (by protocol); AID 685; S. cerevisiae wild-type growth, A595 turbidity, 16 h;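 active = mutant and wild-type yeast strains alike exhibit over 30% growth inhibition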
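System: S. cerevisiae wild-type or eIF2Bepsilon-R284H mutant strain; times: 16 h growth with compound, 30 °C; signal: absorbance at 595 nm (turbidity); measure: growth inhibition (%) versus cell controls and blanks; compound: 25 µM single dose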
Yeast eIF2B – modulators of yeast eIF2B activity; S. cerevisiae eIF2B-epsilon R284H, GCN4-lacZ luminescence; AID 688; inhibition, % at 25 µM (by protocol); 0.91% of 27,000 active;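 active = mutant luminescence inhibited past about 50% while wild type luminescence and mutant growth stay under set limits, limit read from the data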
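Material – yeast eIF2B-epsilon R284H mutant carrying GCN4–beta-galactosidase fusion · Medium – YPD yeast growth medium · Compound – one concentration, 25 µM, 0.25% DMSO · Times – 16 h at 30 °C exposure · Signal – Beta-Glo luminescence plus absorbance at 595 nm · Read-out – % inhibition of reporter signal and growth versus controls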
Each line names hits and unclear results; the compound was inactive in the other large screens; ! = not confirmed by another sample. Compounds with a hit are over-represented: about 1% of the library has one in this group of screens.

COC(=O)Nc1cc(C(F)(F)F)ccc1N1CCN(c2ccccc2)CC1	none
O=S(=O)(N/N=C/c1ccc(Cl)cc1)c1ccc(Cc2ncc(C(F)(F)F)cc2Cl)s1	none (no result: Yeast eIF2B)
O=C(Nc1ccc2c(c1)OCO2)c1noc2c1CCCCC2	none
COC(=O)[C@H](Cc1ccccc1)NC(=O)Nc1ccc(C)cc1	none
CC1(C)NC(=O)N(CCOCCOc2cccc(Oc3ccccc3)c2)C1=O	none
Nc1c(-c2ccccc2)cnn1C1CCS(=O)(=O)C1 (stereo not drawn)	none
CC(=O)Nc1cc(C(F)(F)F)ccc1OCCOc1ccccc1	Yeast eIF2B 55
O=C(O)C1CC=CCC1C(=O)Nc1ccc2c(c1)OCCO2 (stereo not drawn)	none
COC(=O)c1nn(-c2ccc3c(c2)OCO3)cc1O	none
O=C(NC1CCCC1)C(c1ccccc1)N(Cc1ccco1)C(=O)Cc1cccs1 (stereo not drawn)	Yeast eIF2B 57
CCOC(=O)C1(CC)NC(c2ccco2)C2C(=O)N(C)C(=O)C21 (stereo not drawn)	none
O=[N+]([O-])c1ccccc1CNC(Cc1ccccc1)c1ccccc1 (stereo not drawn)	none
CCOCCCNC(=O)C1CCN(c2cc(C)nc3c(-c4ccc(OC)c(OC)c4)c(C)nn23)CC1	Yeast eIF2B 63
CCOC(=O)c1c(C)[nH]c(C)c1C(=O)COC(=O)c1ccc(Cl)c(S(N)(=O)=O)c1	none
CC1(C)CC(=O)c2cc(OCC(=O)N3CCOCC3)ccc2O1	none
Cc1cccc(N2C(=O)c3cccc4c(N(C)CCO)ccc(c34)C2=O)c1	none
CCOC(=O)C1(CCSC)NC(c2ccco2)C2C(=O)N(C)C(=O)C21 (stereo not drawn)	Yeast eIF2B 72
COc1ccccc1N(CC(=O)NCc1ccccc1)C(=O)CCC(=O)Nc1ccccn1	none
CC(=O)c1ccc(NC(=O)c2noc3c2CCCCC3)cc1	Yeast eIF2B 69
CCOC(=O)c1c(NC(=O)COC)sc2c1CCCC2	Yeast eIF2B 65
COc1cccc(C2NC(CC(C)C)(C(=O)O)C3C(=O)N(Cc4ccccc4)C(=O)C23)c1O (stereo not drawn)	Yeast eIF2B 52
CC(C)NC(=O)CCNS(=O)(=O)c1ccc(Br)cc1	Yeast eIF2B 83
COc1ccc(OC)c(N/C(C)=C/C(=O)c2ccc(C)o2)c1	Yeast eIF2B 56
C=CCn1c(SCC(=O)Nc2sccc2C(N)=O)nc2ccccc2c1=O	none
Cc1cccc(N2C(=O)C3C4C=CC(C4)C3C2=O)c1 (stereo not drawn)	Yeast eIF2B 57
CCN(CC)S(=O)(=O)c1csc(C(=O)OCC(=O)c2ccccc2)c1	none
Cn1nnnc1SCC(=O)N1CCc2ccccc2C1	none
O=C(NCC(=O)N(Cc1ccco1)C(C(=O)NC1CCCC1)c1ccncc1)c1cccs1 (stereo not drawn)	none (no result: Yeast growth tox)
COc1ccccc1-n1c(CNc2ccc(F)cc2)nnc1SCC(=O)Nc1cc(C)on1	none
Cc1c(N=Cc2c(O)n(Cc3ccco3)c(=O)c3ccccc23)c(=O)n(-c2ccccc2)n1C	Yeast eIF2B 51!
CCOC(=O)c1c(NC=O)sc2c1CCC2	none
Cc1ccc(NC(=O)CSCCc2ccccn2)nc1	none
CCOc1ccc(S(=O)(=O)NCCC(=O)OC(C)C(=O)N2CCc3ccccc32)cc1 (stereo not drawn)	none
Cc1c(C(=O)N2CCCC2)sc(NC(=O)c2ccc(Cl)cc2)c1C#N	Yeast eIF2B 71
COc1ccc(S(=O)(=O)N2CCCCC2C(=O)O)cc1OC (stereo not drawn)	Yeast eIF2B 50
Nn1c(COc2cccc(Br)c2)nnc1SCC(=O)N1CCc2ccccc2C1	Yeast eIF2B 50
FC(F)Oc1ccc(/C=N/c2c(-c3ccc(OC(F)F)cc3)nc3n2CCS3)cc1	none
c1ccc(-c2cc(-c3nn4c(-c5ccco5)nnc4s3)c3ccccc3n2)cc1	Yeast eIF2B 72
CCOC(=O)CN(C(=O)Cn1nnc2ccccc21)C(C(=O)NCCOC)c1ccccc1C (stereo not drawn)	none
Cc1ccc(S(=O)(=O)NCCC(=O)O)cc1	none
CC(C)NC(=O)C(=O)NC1CCCCCC1	none
CCOC(=O)Cn1c(=O)c(-c2ccccc2NCc2ccccc2)nc2ccccc21	Yeast eIF2B 58
Brc1ccc(-c2nnc3n2C2(CCCC2)Cc2ccccc2-3)o1	none
CC(C)CNc1c(N)c(=O)oc2ccccc12	none
O=C(OCC(=O)N1CCN(C(=O)c2ccco2)CC1)c1cc(-c2cccc(Br)c2)nc2ccccc12	none (no result: Yeast eIF2B)
O=C(CCN1CCN(C(=O)c2ccco2)CC1)Nc1ccc(F)cc1	Yeast eIF2B 69
Clc1ccc(C2C3=C(Nc4ncnn42)c2ccccc2CC3)cc1 (stereo not drawn)	none
COc1c(F)c(F)c(C(=O)Nc2ccc(N3CCN(Cc4ccccc4)CC3)cc2)c(F)c1F	none
Cc1ccc(OCC(=O)OCC(=O)c2c(N)n(C)c(=O)n(C)c2=O)cc1C	none (no result: Yeast eIF2B)
COc1ccccc1CNC(=O)C(C)NS(=O)(=O)c1ccc(Br)cc1 (stereo not drawn)	none
CNCC(O)Cn1c(C(F)(F)F)nc2ccccc21 (stereo not drawn)	none (no result: Yeast growth tox)
O=c1nc2n(c3sc4c(c13)CCC4)Cc1ccccc1-2	none (no result: Yeast eIF2B)
CCCC(CCC(=O)NC1CCCCC1)C(=O)O (stereo not drawn)	Yeast eIF2B 91
COc1ccc(N/N=C(/N=Nc2nc(C)cc(=O)[nH]2)c2ccccc2)cc1	none
Cc1ccc(CNC(=O)C2CC(=O)N(c3ccc(OCC(=O)N4CCCC4)cc3)C2)cc1 (stereo not drawn)	none
N=c1c(-c2nc3ccccc3[nH]2)cc(C(=O)c2cccs2)nn1-c1ccc(Cl)cc1	none (no result: Yeast eIF2B)
COc1ccc(Oc2nc3c(c(=O)n(C)c(=O)n3C)n2Cc2cccc(OC)c2)cc1	none
CCOC(=O)N1CCN(C(=O)c2nn(-c3cc(OC)cc(OC)c3)c(=O)c3ccccc23)CC1	Yeast eIF2B 57
COc1ccc(C2SCC(=O)N2CC23CC4CC(CC(C4)C2)C3)cc1 (stereo not drawn)	none
COC(=O)C1(Cc2ccccc2)NC(c2ccccc2C)C2C(=O)N(c3ccc4c(c3)OCO4)C(=O)C21 (stereo not drawn)	none
CCc1ccc(N2CC(C(=O)Nc3nnc(CC)s3)CC2=O)cc1 (stereo not drawn)	none
CC(=O)Nc1ccc(C(=O)N2CCN(C(=O)c3ccco3)CC2)cc1	none
NC(=O)NC(c1ccccc1)c1cccc2ccccc12 (stereo not drawn)	none
CCNC(=O)C1CC(=O)N(c2ccc(Br)cc2)C1 (stereo not drawn)	none
Cn1c(=O)c2c(nc(Oc3ccc4c(c3)OCO4)n2Cc2ccc(Br)cc2)n(C)c1=O	Yeast eIF2B 57
Cc1cc(-c2nn3c(-c4ccccc4)nnc3s2)c2ccccc2n1	none
c1ccc2[nH]c(CSc3nc4ccccc4o3)nc2c1	none
CN1CCN(C2=Cc3ccccc3Sc3cc(F)c(Cl)cc32)CC1	Yeast growth tox 99
Cc1ccc(S(=O)(=O)Oc2ccc(C(c3c(C)[nH][nH]c3=O)c3c(C)[nH][nH]c3=O)cc2)cc1	none
c1ccc(CN2CCN(c3nc(N4CCOCC4)c4ccccc4n3)CC2)cc1	none
Cc1cc(OCC(=O)Nn2cnnc2)ccc1Br	none
CN1CCN(c2nc(-c3ccccc3)cc(C(F)(F)F)n2)CC1	none
COc1ccc(CS(=O)(=O)/C(Cl)=C(/Cl)C(=O)Nc2ccc(OC)nc2)cc1	none
CCC(C)Oc1cccc(OCCCCN2C(=O)NC(C)(C)C2=O)c1 (stereo not drawn)	Yeast eIF2B 51
CCn1c(Cc2cccc3ccccc23)nnc1SCC(=O)Nc1nccs1	none (no result: Yeast growth tox)
COc1ccc(OCc2cccc(C(=O)Nn3cc([N+](=O)[O-])cn3)c2)cc1	none
NC(=O)C(c1ccc(Cl)cc1)c1ccc(Sc2ccc(Cl)cc2)nn1 (stereo not drawn)	none
